Reference: PubChem BioAssay AID688 (PCMD, 2007)
The whole screen tested about 27,000 compounds, of which about 250 (0.93%) were called active.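 How the source made its calls: active means mutant luminescence inhibited past about 50% while wild type luminescence and mutant growth stay under set limits (limit read from the data); inconclusive means mutant versus wild type luminescence inhibition gap past a set limit; inactive means the rest.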 Only a selection was taken, and actives are over-represented in it overall.

Test: GCN4-lacZ reporter reduction in eIF2B-epsilon mutant yeast, primary screen, S. cerevisiae, eIF2B-epsilon R284H, Beta-Glo luminescence (AID 688)
Settings: growth inhibition: measured here: mutant yeast growth, toxicity, concentration not given here; inhibition: stronger effect = higher value, screened at 25 µM (by protocol)
Summary of the method: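 Material: yeast eIF2B-epsilon R284H mutant carrying GCN4–beta-galactosidase fusion. Medium: YPD yeast growth medium. Incubation: 16 h growth with compound at 30 °C, 90 min Beta-Glo step. Signal: Beta-Glo luminescence plus absorbance at 595 nm. Evaluation: % inhibition of reporter signal and growth versus controls. Doses: 25 µM single dose.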
In the case of `O=C(O)c1cc(S(=O)(=O)N2CCCCCC2)c(Cl)cc1Cl`, the inhibition was 8.58% (inactive).
With `COC(=O)c1ccc(Sc2ccc(F)cc2)c(N)c1` the growth inhibition was 27% and the inhibition was 23.2% (inactive).
With `Cc1nn(C(C)CC(=O)O)c(C)c1C` (stereo unspecified) the inhibition was 18.6% (inactive).
For `CCCSC1=C(C#N)C(c2ccccc2C)C(C(=O)OC)C(=O)N1` (stereo unspecified), the growth inhibition was 12% and the inhibition was -22.6% (inactive).
With `CCOC(=O)c1cnc(SCC(=O)NCc2ccco2)nc1N` the growth inhibition was 5.17% and the inhibition was -10.3% (inactive).
With `O=c1[nH]c2c(c(=O)n1Cc1ccccc1)CCC2` the growth inhibition was 10.8% and the inhibition was 17.1% (inactive).
With `COc1ccc(CNC(=O)CCn2cccc2)cc1` the growth inhibition was 33.3% and the inhibition was 18.8% (inactive).
With `COC(=O)C1=C(C(=O)OC)C2(OC1c1ccc(Br)cc1)C(=O)c1ccccc1C2=O` (stereo unspecified) the growth inhibition was -26.3% and the inhibition was -2.75% (inactive).
With `Cc1cc(C)n(C(=O)CCNC(=O)c2ccccc2Cl)n1` the inhibition was -0.54% (inactive).
In the case of `O=C(CN1C(=O)CC(c2ccccc2)=Nc2ccccc21)NC1CCCCC1`, the growth inhibition was -28.6% and the inhibition was 18.7% (inactive).
In the case of `CC(C)(C)n1nnnc1C(c1ccc(Cl)cc1)N1CCSCC1` (stereo unspecified), the growth inhibition was -17.4% and the inhibition was 13.7% (inactive).
In the case of `CCN(CC(=O)NC1CCS(=O)(=O)C1)c1nc(-c2cccnc2)nc2ccccc12` (stereo unspecified), the growth inhibition was -30.9% and the inhibition was 20.1% (inactive).
In the case of `CCOc1ccc(N=C2SC(C(=O)O)CC(=O)N2C)cc1` (stereo unspecified), the growth inhibition was 12% and the inhibition was 24.2% (inactive).
For `c1ccc(-n2ncc3c2ncn2c(C4CCCCC4)nnc32)cc1`, the inhibition was 16.1% (inactive).
With `CCN(CC)CCCN1C(=O)C(=O)/C(=C(/O)c2c(C)nc3ccccn23)C1c1ccc(C)o1` (stereo unspecified) the growth inhibition was 3.45% and the inhibition was 7.68% (inactive).
With `COc1ccc(-n2nnnc2SCC(=O)Nc2ccccc2)cc1` the growth inhibition was -13.6% and the inhibition was 0.65% (inactive).
In the case of `COc1ccc(C2CC(=O)C=C(NCC3CCCO3)C2)cc1` (stereo unspecified), the growth inhibition was 10.8% and the inhibition was 17.6% (inactive).
For `CCc1nnc(NC(=O)CSc2nc3ccccc3c(=O)n2CCCOC)s1`, the growth inhibition was -4.35% and the inhibition was -1.74% (inactive).
In the case of `O=C(Cc1ccccc1)Nc1c(C(=O)N2CCCCCC2)cnn1-c1ccccc1`, the growth inhibition was 8.33% and the inhibition was -14.8% (inactive).
With `Cc1cc(N2CCN(S(=O)(=O)c3ccc(C)c(C)c3)CC2)c2ccccc2n1` the growth inhibition was 3.23% and the inhibition was 10.4% (inactive).
With `Cc1nc2cc(NC(=O)NCc3ccccc3)ccc2o1` the growth inhibition was -9.52% and the inhibition was -14.4% (inactive).
In the case of `Cc1cc(-n2nc(C)cc2C)n2nc(C)c(-c3ccccc3)c2n1`, the growth inhibition was -28.6% and the inhibition was -42.8% (inactive).
In the case of `CCNC(=O)CN(c1ccc(C)cc1)S(=O)(=O)c1ccc(SC)cc1`, the growth inhibition was 13.8% and the inhibition was -15% (inactive).
For `Cc1ccc(S(=O)(=O)c2nc(NCCCn3ccnc3)sc2Cl)cc1`, the growth inhibition was 15.9% and the inhibition was 26% (inactive).
With `CCOC(=O)c1[nH]c2ccc(OC)cc2c1NC(=O)N1CCOCC1` the inhibition was -48.6% (inactive).
With `CCOC(=O)c1sc(C)c2c1NC(C)(c1cccc3ccccc13)NC2=O` (stereo unspecified) the growth inhibition was 2.7% and the inhibition was -8.97% (inactive).
For `CCN(CC(=O)Nc1ccccc1OC)C(=O)Cn1cnc2ccccc2c1=O`, the growth inhibition was -14.3% and the inhibition was 6.69% (inactive).
For `Cn1c(SCC(=O)C(C)(C)C)nnc1-c1ccccn1`, the growth inhibition was 12.8% and the inhibition was 20.3% (inactive).
In the case of `CCOc1ccc(NC(=O)CN(C)CC(=O)Nc2cccc(Cl)c2C)cc1OCC`, the growth inhibition was -23.8% and the inhibition was 30.2% (inactive).
In the case of `CCOC(=O)C1=C(C)NC2=C(C(=O)CC(C)(C)C2)C1c1ccsc1` (stereo unspecified), the growth inhibition was -7.5% and the inhibition was 9.79% (inactive).
For `O=C(O)CSCC(=O)Nc1cccc(C(F)(F)F)c1`, the growth inhibition was 12.1% and the inhibition was 21.9% (inactive).
With `Cc1cccc(C)c1NC(=O)CCCSc1nnc(-c2ccco2)n1-c1ccccc1` the growth inhibition was 11.5% and the inhibition was -14.1% (inactive).
In the case of `CC1(C)Cc2c(sc3nc(SCC(=O)NCc4ccccc4)n(-c4ccccc4)c(=O)c23)CS1`, the growth inhibition was -11.9% and the inhibition was -11% (inactive).
For `COc1ccccc1N=C1SC(C)CN1C(=O)C1CCC1` (stereo unspecified), the growth inhibition was 4.55% and the inhibition was 26.9% (inactive).
With `O=C1c2ccncc2C(=O)N1C1CCCCC1` the growth inhibition was 8.93% and the inhibition was 68.7% (active).
In the case of `c1ccc(CCc2nc(-c3ccncc3)no2)cc1`, the growth inhibition was 15.2% and the inhibition was 50.4% (active).
In the case of `O=C(CSc1nnc(-c2ccccn2)n1-c1ccccc1)Nc1ccc2c(c1)OCO2`, the growth inhibition was -57.1% and the inhibition was 55.6% (active).
In the case of `Cc1ccc(C2(C(F)(F)F)N=C3Sc4cc(C)cc(C)c4N3C(=O)N2)cc1` (stereo unspecified), the growth inhibition was -4.76% and the inhibition was 31.4% (inactive).
With `COCCNC(=O)COc1ccccc1C` the growth inhibition was 6.67% and the inhibition was 9.39% (inactive).
With `CCOn1c(SC(C)C)nc2ccccc2c1=O` the inhibition was 10.3% (inactive).
In the case of `C=CCNC(=O)c1cc2nc(C3CC3)cc(C(F)F)n2n1`, the inhibition was 12.7% (inactive).
With `Cc1nc(N2CCOCC2)nc2c1CCCC2` the growth inhibition was 15% and the inhibition was 16.9% (inactive).
For `COCC(=O)Nc1ccc(Br)cc1`, the growth inhibition was -9.52% and the inhibition was -24.5% (inactive).
With `CC(=O)NC1(c2cccc(F)c2)CCN(CC(=O)NC(C)C)CC1` the growth inhibition was 4.55% and the inhibition was 8.86% (inactive).
